≈ marks a conversion by molar mass, not a printed value.
Tests used:
[1] = concentrations up to 5 mM; cited from earlier work
[2] = system: A549 cells; experiment: MTT cell viability assay; assay type: cell-based; conditions: 18 h, triplicates, CX4 alone up to 200 μM
How it was run: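 A549 cells were grown in DMEM/F12 with 10% heat-inactivated FBS and 1% penicillin/streptomycin at 37 °C, 5% CO2. They were seeded at 1×10^4 cells/well and exposed in triplicate for 18 h to a range of test compound concentrations, alone or complexed with peptide. CX4 was at most 4 mM in complexes. MTT absorbance was read at 570 nm and reported as mean ± standard error, with Tukey test (P < 0.05).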

[3] = Solubility of curcumin; assay type: physicochemical; conditions: in the presence of FAM-Y4R4; absorption peak at 425 nm, curcumin standard curve
[4] = cited from earlier work
[5] = Overall binding constant of curcumin; conditions: average of fluorescence (tyrosine) and UV-vis (phenol) titration
[6] = UV-vis titration of curcumin with phenol; assay type: binding; conditions: isotherm at 430 nm, 1:1 model, non-linear regression
How it was run: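 Curcumin was spectroscopically titrated with phenol, which stands in for the tyrosine side chain. The binding isotherm was plotted from absorbance at 430 nm. Ka was fitted by nonlinear regression to a one-host-to-one-guest binding model.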

[7] = Spectral titration of phenol with guanidine HCl; conditions: calculated from the binding isotherm of phenol with guanidine HCl

O=S(=O)(O)c1cc2c(O)c(c1)Cc1cc(S(=O)(=O)O)cc(c1O)Cc1cc(S(=O)(=O)O)cc(c1O)Cc1cc(S(=O)(=O)O)cc(c1O)C2 [CX4, p-sulfonatocalix[4]arene]
hemolytic toxicity [1]: no hemolytic toxicity
maximum decrease in cell viability [2]: ≤ 22%

COc1cc(/C=C/C(=O)CC(=O)/C=C/c2ccc(O)c(OC)c2)ccc1O [curcumin]
solubility of curcumin when bound to the tyrosines of FAM-Y4R4 [3]: 0.4 µM
solubility in water [4]: 0.03 µM (≈ 0.0111 µg/mL)
overall binding constant Ka (average of the two values) [5]: 2.38e+06 M⁻¹
Ka of curcumin to phenol [6]: 4.6e+06 M⁻¹

Cl.N=C(N)N [guanidine HCl]
binding energy [7]: 8.13 kcal/mol

From publication PMC11474258 (RSC Advances, 2024)
